Assay [1] concerns the target T1, Adrenergic receptor alpha-1 (Rattus norvegicus, UniProt P15823+P23944+P43140).
T1 sequence (P15823 whole entry): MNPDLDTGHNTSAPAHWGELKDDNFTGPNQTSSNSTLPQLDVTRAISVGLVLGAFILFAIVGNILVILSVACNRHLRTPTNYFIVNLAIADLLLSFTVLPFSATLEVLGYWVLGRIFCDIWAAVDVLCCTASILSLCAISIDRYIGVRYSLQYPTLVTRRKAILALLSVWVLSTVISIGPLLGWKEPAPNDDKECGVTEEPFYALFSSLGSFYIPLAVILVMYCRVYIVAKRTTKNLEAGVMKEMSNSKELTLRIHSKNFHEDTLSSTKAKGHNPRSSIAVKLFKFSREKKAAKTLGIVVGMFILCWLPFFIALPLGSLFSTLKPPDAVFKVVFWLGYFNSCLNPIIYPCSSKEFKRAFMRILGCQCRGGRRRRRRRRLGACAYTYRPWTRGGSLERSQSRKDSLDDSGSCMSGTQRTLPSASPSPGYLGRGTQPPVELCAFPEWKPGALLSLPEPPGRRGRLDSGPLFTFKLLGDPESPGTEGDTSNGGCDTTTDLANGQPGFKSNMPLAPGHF
T1 sequence (P23944 whole entry): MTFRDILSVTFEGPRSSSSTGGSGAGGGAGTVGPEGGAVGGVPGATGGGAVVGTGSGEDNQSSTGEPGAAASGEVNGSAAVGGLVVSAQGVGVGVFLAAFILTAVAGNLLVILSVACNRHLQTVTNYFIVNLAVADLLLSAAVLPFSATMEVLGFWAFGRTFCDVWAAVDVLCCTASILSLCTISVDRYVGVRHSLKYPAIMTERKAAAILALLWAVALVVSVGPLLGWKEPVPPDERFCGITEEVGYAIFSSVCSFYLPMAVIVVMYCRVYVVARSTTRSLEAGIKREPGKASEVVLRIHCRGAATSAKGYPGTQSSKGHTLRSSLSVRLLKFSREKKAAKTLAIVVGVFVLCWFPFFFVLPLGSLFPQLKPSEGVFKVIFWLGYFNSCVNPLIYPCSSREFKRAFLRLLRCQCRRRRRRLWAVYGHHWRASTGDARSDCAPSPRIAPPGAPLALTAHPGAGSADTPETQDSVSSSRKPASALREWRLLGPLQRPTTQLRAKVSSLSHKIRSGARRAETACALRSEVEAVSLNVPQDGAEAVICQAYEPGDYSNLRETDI
T1 sequence (P43140 whole entry): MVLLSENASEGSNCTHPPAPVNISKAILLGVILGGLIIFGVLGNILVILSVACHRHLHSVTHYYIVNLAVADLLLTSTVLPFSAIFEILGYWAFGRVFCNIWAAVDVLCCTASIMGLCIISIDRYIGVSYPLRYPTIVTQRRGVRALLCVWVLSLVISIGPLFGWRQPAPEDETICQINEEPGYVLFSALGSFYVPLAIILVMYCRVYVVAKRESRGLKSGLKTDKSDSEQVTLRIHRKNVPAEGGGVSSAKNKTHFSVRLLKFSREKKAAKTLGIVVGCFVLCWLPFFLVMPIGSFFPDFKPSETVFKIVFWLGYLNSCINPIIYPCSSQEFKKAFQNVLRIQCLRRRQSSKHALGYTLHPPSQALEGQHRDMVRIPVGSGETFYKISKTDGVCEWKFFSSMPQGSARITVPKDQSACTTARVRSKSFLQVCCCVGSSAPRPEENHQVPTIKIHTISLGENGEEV
The experiment in a line: Displacement of [3H]-Prazosin from alpha1 adrenergic receptor in rat brain cerebral cortex membranes by liquid scintillation counting analysis. It is filed as cell membranes, Membrane. The procedure, abridged:
(§1)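 Rat cerebral cortex homogenized in ice-cold 50 mM Tris–HCl (pH 7.6), spun at 20,000 g for 20 min (0–4 °C), resuspended and spun again. Membranes incubated with 0.2 nM [3H]-prazosin (α1) or 2 nM [3H]-clonidine (α2) and seven to eight compound concentrations (10^-11 to 10^-4 M). Non-specific binding defined with 10 µM phentolamine (prazosin) or 10 µM clonidine (clonidine). Ended by GF/C filtration, counted by liquid scintillation. Run in duplicate; Ki from two independent experiments.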
On the technique in general: Displacement assays read how much labelled ligand stays bound in the presence of the test substance.

The target in assay [2] is T2, Adrenergic receptor alpha-2 (Rattus norvegicus, UniProt P22086+P19328+P22909).
T2 sequence (P22086 whole entry): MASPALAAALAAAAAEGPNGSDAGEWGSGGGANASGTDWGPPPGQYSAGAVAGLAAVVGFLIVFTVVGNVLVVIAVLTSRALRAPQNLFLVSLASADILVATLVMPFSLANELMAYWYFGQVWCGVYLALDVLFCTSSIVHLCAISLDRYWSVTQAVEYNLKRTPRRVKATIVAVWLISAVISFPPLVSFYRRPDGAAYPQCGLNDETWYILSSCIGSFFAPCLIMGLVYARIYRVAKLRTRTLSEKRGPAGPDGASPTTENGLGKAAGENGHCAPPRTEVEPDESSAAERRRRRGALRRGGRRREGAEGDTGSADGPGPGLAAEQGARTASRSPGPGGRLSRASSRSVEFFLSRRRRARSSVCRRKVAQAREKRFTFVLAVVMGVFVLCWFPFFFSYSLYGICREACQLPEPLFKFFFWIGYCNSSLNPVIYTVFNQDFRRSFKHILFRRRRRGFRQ
T2 sequence (P19328 whole entry): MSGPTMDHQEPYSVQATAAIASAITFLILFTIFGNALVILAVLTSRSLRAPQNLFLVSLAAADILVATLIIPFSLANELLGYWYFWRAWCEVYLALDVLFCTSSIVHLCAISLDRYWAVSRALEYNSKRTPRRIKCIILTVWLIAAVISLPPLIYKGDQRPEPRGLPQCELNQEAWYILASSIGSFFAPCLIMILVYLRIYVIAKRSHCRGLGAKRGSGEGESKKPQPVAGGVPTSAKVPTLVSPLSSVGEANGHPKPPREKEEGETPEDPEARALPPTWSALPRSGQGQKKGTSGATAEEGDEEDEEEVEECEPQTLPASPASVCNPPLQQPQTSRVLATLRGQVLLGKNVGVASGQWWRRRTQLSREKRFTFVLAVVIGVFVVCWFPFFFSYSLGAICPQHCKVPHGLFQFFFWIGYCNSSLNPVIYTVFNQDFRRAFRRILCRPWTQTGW
T2 sequence (P22909 whole entry): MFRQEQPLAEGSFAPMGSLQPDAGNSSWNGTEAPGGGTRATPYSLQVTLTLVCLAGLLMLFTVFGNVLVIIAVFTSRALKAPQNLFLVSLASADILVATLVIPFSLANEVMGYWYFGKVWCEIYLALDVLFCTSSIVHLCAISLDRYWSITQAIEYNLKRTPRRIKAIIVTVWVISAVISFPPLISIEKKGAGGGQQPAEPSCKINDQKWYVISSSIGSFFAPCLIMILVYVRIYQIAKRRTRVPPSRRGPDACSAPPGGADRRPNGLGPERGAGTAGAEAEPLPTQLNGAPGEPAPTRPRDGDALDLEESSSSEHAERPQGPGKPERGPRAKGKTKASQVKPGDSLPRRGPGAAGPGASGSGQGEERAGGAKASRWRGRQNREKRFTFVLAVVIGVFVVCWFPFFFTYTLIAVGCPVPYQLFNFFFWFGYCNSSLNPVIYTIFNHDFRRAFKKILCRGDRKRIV
As to the kind of experiment: Displacement of [3H]-Clonidine from alpha2 adrenergic receptor in rat brain cerebral cortex membranes by liquid scintillation counting analysis. It is filed as cell membranes, Membrane. The procedure, abridged: as §1

The species named for assay [3] is Rattus norvegicus. As to the kind of experiment: Selectivity ratio of Ki for alpha2 adrenergic receptor in rat brain cerebral cortex membranes to Ki for alpha1 adrenergic receptor in rat brain cerebral cortex membranes. It is filed as cell membranes. Put shortly: as §1
The target in assay [4] is T3, Alpha-1B adrenergic receptor (Homo sapiens, UniProt P35368).
T3 sequence (P35368 whole entry): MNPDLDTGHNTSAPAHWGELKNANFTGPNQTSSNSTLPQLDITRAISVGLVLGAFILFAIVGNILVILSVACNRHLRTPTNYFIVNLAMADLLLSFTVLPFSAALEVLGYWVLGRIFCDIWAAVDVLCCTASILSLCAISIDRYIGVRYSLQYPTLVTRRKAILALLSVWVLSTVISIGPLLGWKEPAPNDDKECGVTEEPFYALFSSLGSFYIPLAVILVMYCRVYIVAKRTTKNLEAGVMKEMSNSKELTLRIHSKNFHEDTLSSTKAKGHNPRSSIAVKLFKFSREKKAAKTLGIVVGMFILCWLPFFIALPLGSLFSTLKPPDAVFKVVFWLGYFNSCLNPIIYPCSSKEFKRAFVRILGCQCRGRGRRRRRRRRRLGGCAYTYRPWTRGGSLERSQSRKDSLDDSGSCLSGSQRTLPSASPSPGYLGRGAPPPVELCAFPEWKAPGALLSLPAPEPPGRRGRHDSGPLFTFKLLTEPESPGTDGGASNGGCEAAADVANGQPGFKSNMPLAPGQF
The experiment in a line: Intrinsic activity at human alpha1B adrenergic receptor expressed in CHOK1 cells co-expressing aequorin assessed as inhibition of agonist induced calcium mobilization preincubated for 15 mins followed by agonist addition measured for 20 secs in presence of coelenterazine H by luminescence assay. It is filed as cell-based, CHO-K1. The procedure, abridged: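 Frozen ready-to-use cells stably expressing α1B receptor and aequorin, resuspended in assay buffer with 5 µM coelenterazine h and rotated overnight at rt in the dark. Diluted to 5000 cells/20 µL. Agonist mode: cells injected onto ligands, light recorded 20 s. Antagonist mode: 15 min with compound at room temperature, then agonist at 3× EC80 final, light recorded 20 s. Mean EC50 from three experiments.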

Assay [5] concerns Rattus norvegicus. The experiment in a line: Hypotensive activity in normotensive anesthetized Wistar rat assessed as decrease in systolic blood pressure at 2 mg/kg, iv administered as single dose measured 60 mins post dose relative to control. It is filed as functional. Particulars: 1 h. Put shortly: (§2)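 Male Wistar rats (200–250 g), groups of six, anaesthetized with thiopental 70 mg/kg ip. Left carotid artery cannulated with heparinized saline-filled tubing for pressure recording. Compounds dissolved in water and given once iv. Blood pressure taken at 0 min (control) and over 60 min afterward. Data as mean ± SEM, analysed by one-way ANOVA with Dunnett's test against 0 min.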

Assay [6] deals with Rattus norvegicus. The experiment in a line: Hypotensive activity in normotensive anesthetized Wistar rat assessed as decrease in diastolic blood pressure at 2 mg/kg, iv administered as single dose measured 60 mins post dose relative to control. It is filed as functional. Particulars: 1 h. The procedure, abridged:
as §2

Take `CC(C)Oc1ccccc1OCCN1CCC(NS(=O)(=O)c2cccc(Cl)c2F)CC1`: the Ki (in general, the dissociation constant of the complex between target and ligand, obtained from inhibition or displacement) is 131 nM in assay [1] and 188 nM in assay [2]. Also, the Ratio Ki in assay [3] worked out at 1.

Turning to `COc1ccccc1OCCN1CCC(NS(=O)(=O)c2cccc3cccnc23)CC1`, the Ki in assay [1] turned out to be 93 nM; in assay [2], 131 nM. For the same compound, the Ratio Ki in assay [3] amounted to 1.

`CC(C)Oc1ccccc1OCCN1CC[C@@H](NS(=O)(=O)c2cccc(Cl)c2F)C1`: the Ki in assay [1] is listed as 176 nM; in assay [2], 378 nM. Besides, in assay [3], the Ratio Ki is 2.

With `CC(C)Oc1ccccc1OCCN1CC[C@@H](NS(=O)(=O)c2cc(Cl)ccc2F)C1`, the Ki in assay [1] is on record as 106 nM; in assay [2] it was 398 nM. Besides, in assay [3], the Ratio Ki worked out at 4.

As to `COc1ccccc1OCCN1CC[C@H](NS(=O)(=O)c2cc(Cl)ccc2F)C1`, the figures for the inhibition constant Ki in assay [1] and in assay [2] were 214 nM and over 10000 nM, respectively.

As to `CC(C)Oc1ccccc1OCCN1CCC(NS(=O)(=O)c2cc(Cl)ccc2F)CC1`, the Ki came to 118 nM in assay [1] and 293 nM in assay [2]. Moreover, the Ratio Ki in assay [3] was 3.

On to `CC(C)Oc1ccccc1OCCN1CCC(NS(=O)(=O)c2cccc3cccnc23)CC1`, for which the Ki is reported as 73 nM in assay [1] and 194 nM in assay [2]. Besides, the Ratio Ki in assay [3] turned out to be 3.

For the compound `CC(C)Oc1ccccc1OCCN1CCC(CNS(=O)(=O)c2cc(Cl)ccc2F)CC1`, the Ki in assay [1] came to 133 nM; in assay [2], 870 nM. The Ratio Ki in assay [3] stood at 7.

`COc1ccccc1OCCN1CCC(NS(=O)(=O)c2cc(Cl)ccc2F)CC1`: the Ki is reported as 34 nM in assay [1] and 129 nM in assay [2]. The Ratio Ki in assay [3] amounted to 4.

As to `COc1ccccc1OCCN1CC[C@H](NS(=O)(=O)c2cccc(Cl)c2F)C1`, the values for the Ki in assay [1] and in assay [2] were 348 nM and over 10000 nM, respectively. For the same compound, the Ratio Ki in assay [3] is over 29.

Consider `CCOc1ccccc1OCCN[C@H](C)Cc1ccc(OC)c(S(N)(=O)=O)c1` [TAMSULOSIN], for which the EC50 (usually the concentration at which the effect is half-maximal) in assay [4] is 0.13 nM. Also, the inhibition in vivo (as a rule, the share of the control response that was lost under treatment) at 2 mg/kg in assay [5] lay within 11 to 17%; in assay [6] it was 11 to 18%.

With `COc1ccccc1OCCN1CC[C@@H](NS(=O)(=O)c2cc(Cl)ccc2F)C1`, the Ki in assay [1] is 289 nM; in assay [2], 2354 nM. Besides, in assay [3], the Ratio Ki stood at 8.

On to `CC(C)Oc1ccccc1OCCN1CC[C@H](NS(=O)(=O)c2cc(Cl)ccc2F)C1`, for which the Ki in assay [1] is on record as 242 nM; in assay [2], over 10000 nM. Besides, in assay [3], the Ratio Ki is over 41.

As to `CC(C)Oc1ccccc1OCCN1CCC(CNS(=O)(=O)c2ccc(F)cc2)CC1`, the Ki turned out to be 77 nM in assay [1] and 416 nM in assay [2]. Moreover, the Ratio Ki in assay [3] stood at 5.

Regarding `CC(C)Oc1ccccc1OCCN1CC[C@H](NS(=O)(=O)c2cccc(Cl)c2F)C1`, the values for the Ki in assay [1] and in assay [2] were 92 nM and over 10000 nM, respectively. Besides, the Ratio Ki in assay [3] is over 109.

Take `CC(C)Oc1ccccc1OCCN1CCC(CNS(=O)(=O)c2cncc3ccccc23)CC1`: the Ki in assay [1] was 67 nM; in assay [2] it was 578 nM. For the same compound, the Ratio Ki in assay [3] is 9.

In the case of `COc1ccccc1OCCN1CC[C@@H](NS(=O)(=O)c2cccc(Cl)c2F)C1`, the Ki in assay [1] was determined as 241 nM; in assay [2], 1944 nM. Moreover, the Ratio Ki in assay [3] is 8.

These data come from ChEMBL document CHEMBL3861996, “Arylsulfonamide derivatives of (aryloxy)ethyl pyrrolidines and piperidines as α1-adrenergic receptor antagonist with uro-selective activity” (Bioorg Med Chem, 2016).
